Data taken from ChEMBL document CHEMBL4138152, “Exploring the tetrahydroisoquinoline thiohydantoin scaffold blockade the androgen receptor as potent anti-prostate cancer agents” (Eur J Med Chem, 2018).
The source made the active and inactive calls. The rule behind the calls is not given here.

What was measured:
[1] = system: DU-145; assay: Antiproliferative activity against human DU145 cells after 3 days by MTT assay; type: functional, cell-based; conditions: DU-145, 72 h
Summary of the method: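 DU145 cells kept in RPMI-1640 with 10% FBS, 37 °C, 5% CO2. Seeded at 7,000 cells/well and left 24 h. Serial dilutions of compound or DMSO added, then 3 d incubation. MTT (5 mg/mL) added for 4 h, formazan dissolved in DMSO, absorbance read at 492 nm. Triplicate or more; IC50 reported as mean.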

[2] = molecular target: T1, Androgen receptor (Homo sapiens) (UniProt P10275); conditions: at 10 µM
T1 sequence (whole entry): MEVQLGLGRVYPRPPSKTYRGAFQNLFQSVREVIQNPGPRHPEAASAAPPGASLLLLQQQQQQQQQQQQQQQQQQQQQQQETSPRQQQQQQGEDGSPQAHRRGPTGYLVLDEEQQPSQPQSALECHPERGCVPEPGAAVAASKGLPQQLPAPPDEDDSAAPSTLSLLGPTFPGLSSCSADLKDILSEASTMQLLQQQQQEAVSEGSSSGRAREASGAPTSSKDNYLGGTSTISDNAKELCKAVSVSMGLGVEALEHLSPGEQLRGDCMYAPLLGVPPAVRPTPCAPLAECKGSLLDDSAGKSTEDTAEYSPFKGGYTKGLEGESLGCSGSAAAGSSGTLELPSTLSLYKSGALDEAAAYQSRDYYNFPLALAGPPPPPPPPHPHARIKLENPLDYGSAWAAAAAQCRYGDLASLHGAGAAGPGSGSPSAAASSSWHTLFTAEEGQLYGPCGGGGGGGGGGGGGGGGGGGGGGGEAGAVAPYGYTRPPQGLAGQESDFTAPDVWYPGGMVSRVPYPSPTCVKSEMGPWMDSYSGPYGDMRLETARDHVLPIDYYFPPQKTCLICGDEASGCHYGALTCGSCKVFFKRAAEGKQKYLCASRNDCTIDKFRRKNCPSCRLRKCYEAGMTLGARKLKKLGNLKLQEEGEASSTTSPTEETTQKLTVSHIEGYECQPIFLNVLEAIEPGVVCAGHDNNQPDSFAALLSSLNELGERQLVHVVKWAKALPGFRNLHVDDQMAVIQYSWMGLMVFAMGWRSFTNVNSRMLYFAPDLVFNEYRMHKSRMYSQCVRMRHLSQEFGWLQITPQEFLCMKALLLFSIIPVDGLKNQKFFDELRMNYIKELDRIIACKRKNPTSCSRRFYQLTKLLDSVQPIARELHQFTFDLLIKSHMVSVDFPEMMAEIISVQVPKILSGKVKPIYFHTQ

[3] = system: LNCaP; assay: Antiproliferative activity against human LNCAP cells after 3 days by MTT assay; type: functional, cell-based; conditions: 72 h
Summary of the method: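 LNCaP cells kept in RPMI-1640 with 10% FBS, 37 °C, 5% CO2. Seeded at 10,000 cells/well and left 24 h. Serial dilutions of compound or DMSO added, then 3 d incubation. MTT (5 mg/mL) added for 4 h, crystals dissolved in DMSO, absorbance read at 492 nm. Triplicate or more; IC50 reported as mean.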

[4] = Elimination half life in rat administered via gavage by HPLC-MS/MS method; type: ADME, organism-based; conditions: in vivo, po, read-out: beta t1/2 (converted)
Summary of the method: (§1)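 Rats 180–220 g, n = 3 per group; compound dissolved in water, single gavage dose of 5.0 mg/kg. Plasma quantified by HPLC-MS/MS. Parameters derived from mean plasma concentration by noncompartmental analysis.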

[5] = Cmax in rat administered via gavage by HPLC-MS/MS method; type: ADME, organism-based; conditions: in vivo, po; summary of the method: as §1
[6] = Tmax in rat administered via gavage by HPLC-MS/MS method; type: ADME, organism-based; conditions: in vivo, po; summary of the method: as §1
[7] = Clearance in rat administered via gavage by HPLC-MS/MS method; type: ADME, organism-based; conditions: in vivo, po; summary of the method: as §1
[8] = AUC (0 to t) in rat administered via gavage by HPLC-MS/MS method; type: ADME, organism-based; conditions: in vivo, po; summary of the method: as §1
[9] = molecular target: T2, Androgen receptor (Homo sapiens, UniProt P10275); type: cell-based
T2 sequence (P10275 whole entry): T1 sequence (whole entry)

[10] = molecular target: T1, Androgen receptor (Homo sapiens); conditions: at 10 µM; remark: listed apart in the source

Row | SMILES | IC50 [1] [µM] | inhibition [2] | IC50 [3] [µM] | half-life [4] [h] | Cmax [5] [ng/mL] | Tmax [6] [h] | CL/F [7] [mL/min/kg] | AUC(0-t) [8] [ng·h/mL] | IC50 [9] [µM] | inhibition [10]
1 | CCC(=O)Nc1ccc2c(c1)CN1C(=S)N(c3ccc(C#N)c(C(F)(F)F)c3)C(=O)C1C2 (stereo unspecified) | > 200 | 4.5% | 19.5 | – | – | – | – | – | – | –
2 | N#Cc1ccc(N2C(=O)C3Cc4cc(Cl)c(O)c(Cl)c4CN3C2=S)cc1C(F)(F)F (stereo unspecified) | 17.1 | 36% | 14 | – | – | – | – | – | – | –
3 | CS(=O)(=O)Nc1ccc2c(c1)CN1C(=S)N(c3ccc(C#N)c(C(F)(F)F)c3)C(=O)C1C2 (stereo unspecified) | > 200 | 13.6% | 31.1 | – | – | – | – | – | – | –
4 | CC(=O)Nc1ccc2c(c1)CN1C(=S)N(c3ccc(C#N)c(C(F)(F)F)c3)C(=O)C1C2 (stereo unspecified) | > 200 | 25% | 83.8 | – | – | – | – | – | – | –
5 | CC12Cc3ccccc3CN1C(=S)N(c1ccc(C#N)c(C(F)(F)F)c1)C2=O (stereo unspecified) | > 200 | 26.2% | 65.3 | – | – | – | – | – | – | –
6 | N#Cc1ccc(N2C(=O)C3Cc4cc(Br)c(O)c(Br)c4CN3C2=S)cc1C(F)(F)F (stereo unspecified) | 11.4 | 6.1% | 11.1 | – | – | – | – | – | – | –
7 | N#Cc1ccc(N2C(=O)C3Cc4ccc(N)cc4CN3C2=S)cc1C(F)(F)F (stereo unspecified) | 89.7 | 37.8% | 18.9 | – | – | – | – | – | – | –
8 | CCOc1ccc2c(c1)CN1C(=S)N(c3ccc(C#N)c(C(F)(F)F)c3)C(=O)C1C2 (stereo unspecified) | 40.9 | 47.1% | 22.6 | – | – | – | – | – | – | –
9 | CCCOc1ccc2c(c1)CN1C(=S)N(c3ccc(C#N)c(C(F)(F)F)c3)C(=O)C1C2 (stereo unspecified) | 62.3 | 54% | 11.6 | – | – | – | – | – | – | –
10 | CCOC(=O)Nc1ccc2c(c1)CN1C(=S)N(c3ccc(C#N)c(C(F)(F)F)c3)C(=O)C1C2 (stereo unspecified) | 90.1 | 45.4% | 6.3 | 34.4 | 641 | 2 | 9.5 | 7030 | – | –
11 | N#Cc1ccc(N2C(=O)C3Cc4ccc([N+](=O)[O-])cc4CN3C2=S)cc1C(F)(F)F (stereo unspecified) | > 200 | 59.8% | 43 | – | – | – | – | – | – | –
12 | CCCC(=O)Nc1ccc2c(c1)CN1C(=S)N(c3ccc(C#N)c(C(F)(F)F)c3)C(=O)C1C2 (stereo unspecified) | > 200 | 45.5% | 10.8 | – | – | – | – | – | – | –
13 | N#Cc1ccc(N2C(=O)C3Cc4cc(N)ccc4CN3C2=S)cc1C(F)(F)F (stereo unspecified) | > 200 | 14.2% | 73 | – | – | – | – | – | – | –
14 | N#Cc1ccc(N2C(=O)C3Cc4ccccc4CN3C2=S)cc1F (stereo unspecified) | 37.1 | inactive | 70.3 | – | – | – | – | – | – | –
15 | CNC(=O)c1ccc(N2C(=S)N(c3ccc(C#N)c(C(F)(F)F)c3)C(=O)C2(C)C)cc1F [ENZALUTAMIDE] | 46.1 | – | 12.5 | – | – | – | – | – | – | –
16 | N#Cc1ccc(N2C(=O)C3Cc4cc(I)c(O)c(I)c4CN3C2=S)cc1C(F)(F)F (stereo unspecified) | 22.1 | 27.3% | 16.3 | – | – | – | – | – | – | –

Row | SMILES | IC50 [1] [µM] | inhibition [2] | IC50 [3] [µM] | half-life [4] [h] | Cmax [5] [ng/mL] | Tmax [6] [h] | CL/F [7] [mL/min/kg] | AUC(0-t) [8] [ng·h/mL] | IC50 [9] [µM] | inhibition [10]
17 | N#Cc1ccc(N2C(=O)C3Cc4cc([N+](=O)[O-])ccc4CN3C2=S)cc1C(F)(F)F (stereo unspecified) | > 200 | inactive | 56.4 | – | – | – | – | – | – | –
18 | CC(C)(C)C(=O)Nc1ccc2c(c1)CN1C(=S)N(c3ccc(C#N)c(C(F)(F)F)c3)C(=O)C1C2 (stereo unspecified) | 83.2 | inactive | 21.2 | – | – | – | – | – | – | –
19 | CNC(=O)c1cc2c(cc1F)CC1C(=O)N(c3ccc(C#N)c(F)c3)C(=S)N1C2 (stereo unspecified) | 85.4 | 26.7% | 116 | – | – | – | – | – | – | –
20 | N#Cc1ccc(N2C(=O)C3Cc4ccc(O)cc4CN3C2=S)cc1C(F)(F)F (stereo unspecified) | > 200 | 85.7% | 50.7 | – | – | – | – | – | – | –
21 | CCOC(=O)CCCOc1c(Br)cc2c(c1Br)CN1C(=S)N(c3ccc(C#N)c(C(F)(F)F)c3)C(=O)C1C2 (stereo unspecified) | 21.9 | inactive | 6.3 | – | – | – | – | – | – | –
22 | CCCCS(=O)(=O)Nc1ccc2c(c1)CN1C(=S)N(c3ccc(C#N)c(C(F)(F)F)c3)C(=O)C1C2 (stereo unspecified) | > 200 | 29.5% | 3.12 | – | – | – | – | – | – | –
23 | CC(C)COc1ccc2c(c1)CN1C(=S)N(c3ccc(C#N)c(C(F)(F)F)c3)C(=O)C1C2 (stereo unspecified) | 52.6 | 61.5% | 10.6 | – | – | – | – | – | – | –
24 | COc1c(Br)cc2c(c1Br)CN1C(=S)N(c3ccc(C#N)c(C(F)(F)F)c3)C(=O)C1C2 (stereo unspecified) | 33.8 | 4.6% | 19.1 | – | – | – | – | – | – | –
25 | CCOC(=O)CCCOc1ccc2c(c1)CN1C(=S)N(c3ccc(C#N)c(C(F)(F)F)c3)C(=O)C1C2 (stereo unspecified) | 15.4 | 43.9% | 18.8 | – | – | – | – | – | – | –
26 | N#Cc1ccc(N2C(=O)C3Cc4ccccc4N3C2=S)cc1C(F)(F)F (stereo unspecified) | – | – | 15.3 | 10.4 | 452 | 2 | 26.5 | 2860 | 18.7 | –
27 | CCOC(=O)Nc1cc2c(cc1F)CC1C(=O)N(c3ccc(C#N)c(C(F)(F)F)c3)C(=S)N1C2 (stereo unspecified) | > 200 | 85.1% | 13.4 | 24.7 | 2290 | 4 | 2.43 | 30000 | 7.39 | Active
28 | COc1ccc2c(c1)CN1C(=S)N(c3ccc(C#N)c(C(F)(F)F)c3)C(=O)C1C2 (stereo unspecified) | 60.4 | inactive | 100 | – | – | – | – | – | – | –
29 | CC(C)Oc1ccc2c(c1)CN1C(=S)N(c3ccc(C#N)c(C(F)(F)F)c3)C(=O)C1C2 (stereo unspecified) | 91.6 | 45.4% | 8.6 | – | – | – | – | – | – | –
30 | N#Cc1ccc(N2C(=O)C3Cc4ccccc4CN3C2=S)cc1C(F)(F)F (stereo unspecified) | > 200 | 89% | 31.1 | 5.13 | 387 | 2 | 20.5 | 3860 | – | –
31 | CNC(=O)c1cc2c(cc1F)CC1C(=O)N(c3ccc(C#N)c(C(F)(F)F)c3)C(=S)N1C2 (stereo unspecified) | > 200 | 47.1% | 28.1 | – | – | – | – | – | – | –
32 | N#Cc1ccc(N2C(=O)C3Cc4ccc(OC5CCCCC5)cc4CN3C2=S)cc1C(F)(F)F (stereo unspecified) | 98.1 | 61.6% | 8.5 | – | – | – | – | – | – | –
